Laboratory results as given in ChEMBL document CHEMBL4627284, “Pyrimethamine conjugated histone deacetylase inhibitors: Design, synthesis and evidence for triple negative breast cancer selective cytotoxicity” (Bioorg Med Chem, 2020).
pIC50: −log10 of the molar value. Activity calls are given as the source filed them. The rule behind the calls is not given here.

What was measured:
MDA-MB-231 [1] = experiment: cells; type: functional, cell-based; settings: Homo sapiens, MDA-MB-231, 72 h
MCF7 = experiment: cells; type: functional, cell-based; settings: Homo sapiens, MCF7, 72 h
Histone deacetylase 1 = Histone deacetylase 1 (Homo sapiens, UniProt Q13547); experiment: Inhibition of human recombinant HDAC1 using fluorogenic HDAC substrate preincubated for 30 mins followed by substrate addition and measured after 15 mins by fluorogenic assay
Vero = experiment: cells; settings: Chlorocebus sabaeus, 72 h
A549 = experiment: cells; type: functional, cell-based; settings: Homo sapiens, A549, 72 h
[2] = molecular target: T1, Protein deacetylase HDAC6 (Homo sapiens, UniProt Q9UBN7); experiment: Inhibition of human recombinant HDAC6 using fluorogenic HDAC substrate 3 preincubated for 30 mins followed by substrate addition and measured after 15 mins by fluorogenic assay
T1 sequence (Q9UBN7 whole entry): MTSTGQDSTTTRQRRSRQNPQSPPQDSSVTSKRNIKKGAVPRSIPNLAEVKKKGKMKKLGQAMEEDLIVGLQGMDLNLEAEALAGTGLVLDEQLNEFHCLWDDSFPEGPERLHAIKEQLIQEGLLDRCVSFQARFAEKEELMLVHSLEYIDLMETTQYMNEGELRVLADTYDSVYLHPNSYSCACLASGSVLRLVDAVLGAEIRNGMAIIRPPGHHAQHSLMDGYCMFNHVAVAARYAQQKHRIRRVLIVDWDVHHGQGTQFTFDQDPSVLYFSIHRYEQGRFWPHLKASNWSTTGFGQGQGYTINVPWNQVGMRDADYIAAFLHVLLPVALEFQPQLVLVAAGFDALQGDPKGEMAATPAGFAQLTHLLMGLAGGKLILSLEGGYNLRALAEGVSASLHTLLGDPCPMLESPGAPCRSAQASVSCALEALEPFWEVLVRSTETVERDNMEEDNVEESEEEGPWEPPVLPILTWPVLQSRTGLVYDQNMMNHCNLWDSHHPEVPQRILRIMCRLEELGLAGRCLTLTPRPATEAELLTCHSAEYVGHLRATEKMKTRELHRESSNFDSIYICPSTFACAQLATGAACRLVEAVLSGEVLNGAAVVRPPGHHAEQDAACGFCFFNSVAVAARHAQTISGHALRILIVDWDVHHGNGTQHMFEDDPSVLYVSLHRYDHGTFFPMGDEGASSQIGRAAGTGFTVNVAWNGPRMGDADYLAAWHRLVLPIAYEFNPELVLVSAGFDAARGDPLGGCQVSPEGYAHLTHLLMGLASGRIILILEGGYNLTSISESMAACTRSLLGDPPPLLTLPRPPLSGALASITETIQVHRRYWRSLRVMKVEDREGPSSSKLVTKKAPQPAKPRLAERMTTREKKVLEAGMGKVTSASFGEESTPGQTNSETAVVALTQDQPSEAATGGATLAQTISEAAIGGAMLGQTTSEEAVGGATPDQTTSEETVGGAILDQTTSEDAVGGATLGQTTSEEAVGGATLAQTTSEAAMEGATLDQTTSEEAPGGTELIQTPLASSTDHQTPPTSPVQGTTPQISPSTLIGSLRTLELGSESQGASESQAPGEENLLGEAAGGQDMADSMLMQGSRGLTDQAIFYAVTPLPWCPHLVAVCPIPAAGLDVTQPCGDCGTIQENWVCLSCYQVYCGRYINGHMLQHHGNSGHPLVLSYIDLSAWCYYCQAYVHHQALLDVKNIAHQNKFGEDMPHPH

Histone deacetylase 8 = molecular target: T2, Histone deacetylase 8 (Homo sapiens, UniProt Q9BY41); experiment: Inhibition of human recombinant HDAC8 using fluorogenic HDAC substrate class 2A preincubated for 30 mins followed by substrate addition and measured after 15 mins by fluorogenic assay
T2 sequence (Q9BY41 whole entry): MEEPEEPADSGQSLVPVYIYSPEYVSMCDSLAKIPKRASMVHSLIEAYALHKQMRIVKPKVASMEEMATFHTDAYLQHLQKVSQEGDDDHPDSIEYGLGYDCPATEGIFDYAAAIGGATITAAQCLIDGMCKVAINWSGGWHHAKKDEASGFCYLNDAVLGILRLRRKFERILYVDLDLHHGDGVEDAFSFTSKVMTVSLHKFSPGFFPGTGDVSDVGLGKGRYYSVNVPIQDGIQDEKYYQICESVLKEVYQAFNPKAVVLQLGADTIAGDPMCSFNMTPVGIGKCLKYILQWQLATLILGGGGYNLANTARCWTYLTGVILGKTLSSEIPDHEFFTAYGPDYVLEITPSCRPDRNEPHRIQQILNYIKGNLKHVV

MDA-MB-231 [3] = experiment: Cell cycle arrest in human MDA-MB-231 cells assessed as accumulation of cells at G2 phase at 15 uM incubated for 48 hrs RNase/PI staining based flow cytometry assay; type: functional
In short: (§1)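 MDA-MB-231 cells, 5*10⁶ per 10 cm plate, were grown in DMEM for 24 h and then dosed for 48 h from DMSO stocks (final DMSO 0.1%; DMSO as control). Cells were trypsinized, washed twice in cold PBS and fixed in 70% ethanol overnight at -20°C. They were treated with 200 ug/mL RNase for 30 min, stained with 50 ug/mL PI at RT for 30 min, and DNA content was read by flow cytometry.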

[4] = molecular target: Signal transducer and activator of transcription 3 (Homo sapiens) (UniProt P40763); experiment: Inhibition of STAT3 in human MDA-MB-231 cells assessed as change in Bcl-2 expression at 0.8 to 1.6 uM after 24 hrs by western blot analysis; type: cell-based
In short: (§2)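 MDA-MB-231 cells, 1*10⁶ per well, were grown in DMEM for 24 h, serum-starved for 24 h, then treated for 24 h from DMSO solutions (final DMSO 0.1%; DMSO control). Cells were lysed in RIPA with protease and phosphatase inhibitors and protein equalized by BCA. 20-40 µg was run on 4-20% gels and transferred to PVDF, which was blocked in 5% BSA. Primary antibodies were applied overnight and secondary for 1 h, and band intensities were quantified by infrared imaging.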

[5] = molecular target: Signal transducer and activator of transcription 3 (Homo sapiens) (UniProt P40763); experiment: Inhibition of STAT3 in human MDA-MB-231 cells assessed as downregulation of Bcl-xL expression after 24 hrs by western blot analysis; type: cell-based
In short: as §2

MDA-MB-231 [6] = experiment: Cell cycle arrest in human MDA-MB-231 cells assessed as accumulation of cells at G1 phase at 5 uM incubated for 48 hrs RNase/PI staining based flow cytometry assay (reference value: 64.3 %); type: functional
In short: as §1

[7] = molecular target: Signal transducer and activator of transcription 3 (Homo sapiens) (UniProt P40763); experiment: Inhibition of STAT3 in human MDA-MB-231 cells assessed as upregulation of p-p38 expression after 24 hrs by western blot analysis; type: cell-based
In short: as §2

MDA-MB-231 [8] = experiment: Cell cycle arrest in human MDA-MB-231 cells assessed as accumulation of cells at G2 phase at 5 uM incubated for 48 hrs RNase/PI staining based flow cytometry assay (reference value: 17.4 %); type: functional
In short: as §1

[9] = molecular target: Signal transducer and activator of transcription 3 (Homo sapiens) (UniProt P40763); experiment: Inhibition of STAT3 in human MDA-MB-231 cells assessed as slight down regulation of pSTAT3 expression at 50 to 100 uM after 24 hrs by western blot analysis; type: cell-based
In short: as §2

[10] = molecular target: Signal transducer and activator of transcription 3 (Homo sapiens) (UniProt P40763); experiment: Inhibition of STAT3 in human MDA-MB-231 cells assessed as downregulation of cyclinD1 expression at 5 to 25 uM after 24 hrs by western blot analysis; type: cell-based
In short: as §2

Histone deacetylase 1, sequence (Q13547 whole entry): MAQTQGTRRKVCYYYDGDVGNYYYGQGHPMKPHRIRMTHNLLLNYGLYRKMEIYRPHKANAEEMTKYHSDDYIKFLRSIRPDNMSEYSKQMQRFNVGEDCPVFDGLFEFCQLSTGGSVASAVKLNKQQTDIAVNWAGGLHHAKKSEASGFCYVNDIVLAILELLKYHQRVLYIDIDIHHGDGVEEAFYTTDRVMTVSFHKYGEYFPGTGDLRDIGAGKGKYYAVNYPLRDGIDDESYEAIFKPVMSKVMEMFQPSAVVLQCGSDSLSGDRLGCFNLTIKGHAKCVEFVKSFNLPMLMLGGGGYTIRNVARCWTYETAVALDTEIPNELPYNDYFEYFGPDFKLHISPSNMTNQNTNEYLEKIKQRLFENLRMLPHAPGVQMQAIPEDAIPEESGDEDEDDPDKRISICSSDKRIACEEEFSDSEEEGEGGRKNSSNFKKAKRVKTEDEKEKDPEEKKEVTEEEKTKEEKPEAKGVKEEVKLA
Signal transducer and activator of transcription 3 (Homo sapiens), sequence (P40763 whole entry): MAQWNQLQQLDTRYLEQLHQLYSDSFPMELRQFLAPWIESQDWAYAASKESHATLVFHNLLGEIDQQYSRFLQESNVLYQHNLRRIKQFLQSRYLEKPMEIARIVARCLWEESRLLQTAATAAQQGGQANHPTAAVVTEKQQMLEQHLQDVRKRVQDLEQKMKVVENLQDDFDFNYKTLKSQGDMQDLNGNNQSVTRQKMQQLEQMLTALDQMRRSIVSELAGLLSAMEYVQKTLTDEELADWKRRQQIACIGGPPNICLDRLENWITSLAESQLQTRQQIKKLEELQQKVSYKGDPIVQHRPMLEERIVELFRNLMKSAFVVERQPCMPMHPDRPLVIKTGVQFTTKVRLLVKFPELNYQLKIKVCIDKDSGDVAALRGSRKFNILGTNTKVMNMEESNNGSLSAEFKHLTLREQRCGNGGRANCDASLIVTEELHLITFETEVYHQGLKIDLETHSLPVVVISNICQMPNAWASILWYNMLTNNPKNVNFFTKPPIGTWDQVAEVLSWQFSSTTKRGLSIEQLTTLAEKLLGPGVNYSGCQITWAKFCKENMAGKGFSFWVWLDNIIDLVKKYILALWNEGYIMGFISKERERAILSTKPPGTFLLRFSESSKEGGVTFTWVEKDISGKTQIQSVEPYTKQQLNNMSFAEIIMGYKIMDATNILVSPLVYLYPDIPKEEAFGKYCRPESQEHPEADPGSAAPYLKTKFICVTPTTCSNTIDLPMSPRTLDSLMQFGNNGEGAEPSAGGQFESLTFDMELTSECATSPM

Row | pIC50 (MDA-MB-231 [1]) | pIC50 (MCF7) | pIC50 (Histone deacetylase 1) | pIC50 (A549) | pIC50 [2] | pIC50 (Histone deacetylase 8) | inhibition [4] | inhibition [5] | inhibition [7] | inhibition [9] | inhibition [10] | SMILES | pIC50 (Vero) | Activity (MDA-MB-231 [3]) | Activity (MDA-MB-231 [6]) | Activity (MDA-MB-231 [8])
1 | 5.27 | 5.03 | 5.43 | 5.00 | 7.14 |  |  |  |  |  |  | CCc1nc(N)nc(N)c1-c1ccc(-c2ccc(/C=C/C(=O)NO)cc2)cc1 | 5.16 |  |  | 
2 | 4.91 | 4.24 | 7.35 | 4.18 | 7.77 | 6.11 |  |  |  |  |  | CCc1nc(N)nc(N)c1-c1ccc(-c2cn(CCCCCCC(=O)NO)nn2)cc1 | 4.40 | Active |  | 
3 | 4.42 |  | 6.59 |  | 7.34 | 5.55 |  |  |  |  |  | CCc1nc(N)nc(N)c1-c1ccc(-c2cn(CCCCCC(=O)NO)nn2)cc1 |  |  |  | 
4 |  |  |  |  |  |  | inactive | Dose-dependent effect | Dose-dependent effect | Active | Active | O=C(CCCCCCC(=O)Nc1ccccc1)NO [VORINOSTAT] |  |  | 18.2% | 65.1%
